Results published in ChEMBL document CHEMBL1124186, “Synthesis and evaluation of tylosin-related macrolides modified at the aldehyde function: a new series of orally effective antibiotics” (1988).
≈ marks a conversion by molar mass, not a printed value.

Key:
Streptococcus pyogenes [1] = assay: In vivo effective dose against experimental infections in rodent caused by Streptococcus pyogenes C203 when administered orally; assay type: functional; conditions: po
[2] = system: Staphylococcus epidermidis; assay: In vitro antimicrobial activity against Staphylococcus epidermidis EPI1; assay type: functional
Streptococcus pyogenes [3] = assay: In vitro antimicrobial activity against Streptococcus pyogenes C203; assay type: functional
Streptococcus pyogenes [4] = assay: In vivo effective dose against experimental infections in rodent caused by Streptococcus pyogenes C203 when administered sc; assay type: functional
Streptococcus pneumoniae [5] = assay: In vivo effective dose against experimental infections in mice Streptococcus pneumoniae park when administered orally; assay type: functional; conditions: po
Streptococcus pneumoniae [6] = assay: In vivo effective dose against experimental infections in mice Streptococcus pneumoniae park when administered sc; assay type: functional
Staphylococcus aureus = assay: In vitro antimicrobial activity against Staphylococcus aureus X1; assay type: functional
Streptococcus pneumoniae [7] = assay: In vitro antimicrobial activity against Streptococcus pneumoniae; assay type: functional
Haemophilus influenzae = assay: In vitro antimicrobial activity against Haemophilus influenzae.; assay type: functional
Enterococcus faecium = assay: In vitro antimicrobial activity against Streptococcus faecium X66; assay type: functional, streptococcus fae-cium
Streptococcus pyogenes [8] = assay: Antimicrobial activity against Streptococcus pyogenes C203; assay type: functional
Streptococcus pyogenes [9] = assay: Activity against Streptococcus pyogenes C203 when administered orally; assay type: functional; conditions: po
Summary of the method: (§1)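 Mouse protection test: infected mice were dosed twice, at 1 and 5 h postinfection, either subcutaneously or orally. […] The result is expressed as ED50 in mg/kg × 2.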

Streptococcus pyogenes [10] = assay: Activity against Streptococcus pyogenes C203 when administered sc; assay type: functional; summary of the method: as §1
Rattus norvegicus [11] = assay: Peripheral plasma levels in rats after oral administration of 100 mg/kg dose for 0.5 hr; assay type: functional, organism-based; design: dose 100 mg/kg
Summary of the method: (§2)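 Rats received 100 mg/kg orally and were sampled for peripheral plasma. Concentrations were measured by Micrococcus luteus agar-diffusion microbiological assay in Antibiotic Medium 1, with zone sizes converted using the standard curve for the appropriate compound. Each value is the average of three rats per time point.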

Rattus norvegicus [12] = assay: Peripheral plasma levels in rats after oral administration of 100 mg/kg dose for 4 hr; assay type: functional, organism-based; design: dose 100 mg/kg; summary of the method: as §2
Mus musculus [13] = assay: Peripheral plasma levels in mice after oral administration of 50 mg/kg dose for 2 hr; assay type: functional, organism-based; design: dose 50 mg/kg
Summary of the method: (§3)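 Mice were given the compound orally and sampled for peripheral plasma at each time point. Plasma was assayed microbiologically against Micrococcus luteus seeded in Antibiotic Medium 1. Inhibition zone sizes were read, and concentrations were calculated from each compound's own standard curve. Each value is the mean of five mice per time point.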

Rattus norvegicus [14] = assay: Peripheral plasma levels in rats after oral administration of 100 mg/kg dose for 0.25 hr; assay type: functional, organism-based; design: dose 100 mg/kg; summary of the method: as §2
Mus musculus [15] = assay: Peripheral plasma levels in mice after oral administration of 50 mg/kg dose for 0.5 hr; assay type: functional, organism-based; design: dose 50 mg/kg; summary of the method: as §3
Rattus norvegicus [16] = assay: Peripheral plasma levels in rats after oral administration of 100 mg/kg dose for 1 hr; assay type: functional, organism-based; design: dose 100 mg/kg; summary of the method: as §2
Mus musculus [17] = assay: Peripheral plasma levels in mice after oral administration of 50 mg/kg dose for 0.25 hr; assay type: functional, organism-based; design: dose 50 mg/kg; summary of the method: as §3
Mus musculus [18] = assay: Peripheral plasma levels in mice after oral administration of 50 mg/kg dose for 4 hr; assay type: functional, organism-based; design: dose 50 mg/kg; summary of the method: as §3
Rattus norvegicus [19] = assay: Peripheral plasma levels in rats after oral administration of 100 mg/kg dose for 2 hr; assay type: functional, organism-based; design: dose 100 mg/kg; summary of the method: as §2
Mus musculus [20] = assay: Peripheral plasma levels in mice after oral administration of 50 mg/kg dose for 1 hr; assay type: functional, organism-based; design: dose 50 mg/kg; summary of the method: as §3

Row | MIC [2] | MIC (Streptococcus pyogenes [3]) | MIC (Staphylococcus aureus) | MIC (Streptococcus pneumoniae [7]) | MIC (Haemophilus influenzae) | MIC (Enterococcus faecium) | MIC (Streptococcus pyogenes [8]) | Structure (SMILES) | ED50 (Streptococcus pyogenes [1]) | ED50 (Streptococcus pyogenes [4]) | ED50 (Streptococcus pyogenes [9]) | ED50 (Streptococcus pyogenes [10]) | further results
1 | 0.5 µg/mL (≈ 0.531 µM) | 0.25 µg/mL (≈ 0.265 µM) | 0.5 µg/mL (≈ 0.531 µM) | 0.25 µg/mL (≈ 0.265 µM) | 16 µg/mL (≈ 17 µM) | 0.5 µg/mL (≈ 0.531 µM) | – | CC[C@H]1OC(=O)C[C@@H](O)[C@H](C)[C@@H](O[C@@H]2O[C@H](C)[C@@H](O)[C@H](N(C)C)[C@H]2O)[C@@H](CCOc2cccc(Oc3ccccc3)c2)C[C@@H](C)C(=O)/C=C/C(C)=C/[C@@H]1CO[C@@H]1O[C@H](C)[C@@H](O)[C@@H](OC)[C@H]1OC | 35 mg/kg | > 10 mg/kg | – | – | ED50 (Streptococcus pneumoniae [5]): 46 mg/kg; ED50 (Streptococcus pneumoniae [6]): > 20 mg/kg
2 | – | – | – | – | – | – | 4 µg/mL (≈ 3.86 µM) | CC[C@H]1OC(=O)C[C@@H](O)[C@H](C)[C@@H](O[C@@H]2O[C@H](C)[C@@H](O[C@H]3C[C@@](C)(O)[C@@H](O)[C@H](C)O3)[C@H](N(C)C)[C@H]2OC(C)=O)[C@@H](CCOc2ccccc2)C[C@@H](C)C(=O)/C=C/C(C)=C/[C@@H]1CO[C@@H]1O[C@H](C)[C@@H](O)[C@@H](OC)[C@H]1OC | – | – | 76.5 mg/kg | > 10 mg/kg | –
3 | – | – | – | – | – | – | 0.5 µg/mL (≈ 0.535 µM) | CC[C@H]1OC(=O)C[C@@H](O)[C@H](C)[C@@H](O[C@@H]2O[C@H](C)[C@@H](OC(C)=O)[C@H](N(C)C)[C@H]2OC(C)=O)[C@@H](CCOc2ccccc2)C[C@@H](C)C(=O)/C=C/C(C)=C/[C@@H]1CO[C@@H]1O[C@H](C)[C@@H](O)[C@@H](OC)[C@H]1OC | – | – | 16 mg/kg | 2.9 mg/kg | –
4 | 0.12 µg/mL (≈ 0.155 µM) | 0.25 µg/mL (≈ 0.322 µM) | 0.25 µg/mL (≈ 0.322 µM) | 2 µg/mL (≈ 2.58 µM) | 16 µg/mL (≈ 20.6 µM) | 8 µg/mL (≈ 10.3 µM) | – | CC[C@H]1OC(=O)C[C@@H](O)[C@H](C)[C@@H](O[C@@H]2O[C@H](C)[C@@H](O)[C@H](N(C)C)[C@H]2O)[C@@H](CCF)C[C@@H](C)C(=O)/C=C/C(C)=C/[C@@H]1CO[C@@H]1O[C@H](C)[C@@H](O)[C@@H](OC)[C@H]1OC | 8 mg/kg | 5 mg/kg | – | – | Concentration (Rattus norvegicus [11]): 0.5 µg/mL; Concentration (Rattus norvegicus [12]): 1.5 µg/mL; Concentration (Mus musculus [13]): 0.4 µg/mL; Concentration (Rattus norvegicus [14]): 0.3 µg/mL; Concentration (Mus musculus [15]): < 0.1 µg/mL; Concentration (Rattus norvegicus [16]): 0.1 µg/mL; Concentration (Mus musculus [17]): < 0.1 µg/mL; Concentration (Mus musculus [18]): 0.1 µg/mL; Concentration (Rattus norvegicus [19]): 1.9 µg/mL; Concentration (Mus musculus [20]): 0.2 µg/mL
